ChEMBL document CHEMBL4613234, “Auxiliary in vitro and in vivo biological evaluation of hydrogen peroxide sensitive prodrugs of methotrexate and aminopterin for the treatment of rheumatoid arthritis” (Bioorg Med Chem, 2020)
The source made the active and inactive calls. No cut-off for these calls is given here.

Key:
[1] = Apparent intrinsic clearance in rat liver microsomes; assay type: ADME, Microsome; settings: read-out: CLH
In short: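 Apparent intrinsic clearance (CL'int, mL/min/kg) determined in pooled rat liver microsomes.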

HL-60 [2] = experiment: Cytotoxicity against human HL60 cells assessed reduction in cell viability incubated for 48 hrs in presence of ROS scavenger pyruvate by Alamar blue assay; assay type: cell-based; settings: HL-60, 48 h
In short: (§1)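 HL-60, HEK293 and HeLa cells exposed to compound for 48 h with or without pyruvate as ROS scavenger; viability read by Alamar blue; IC50 in nM, mean of at least three replicates ± SEM.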

HL-60 [3] = experiment: Induction of apoptosis in human HL60 cells assessed as apoptotic cells at 0.1 to 10 uM in absence of ROS scavenger pyruvate by annexin V-FITC/propidium iodide staining based flow cytometry (reference value: 3 %); assay type: functional
In short: (§2)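 HL-60 cells in RPMI without pyruvate, treated 48 h at 10, 1 and 0.1 μM (vehicle 0.1% DMSO); annexin V/PI staining, flow cytometry gating singlets, apoptotic fraction taken as P4 + P5 populations; at least triplicates, mean ± SD; two-tailed unpaired t-test, p < 0.05.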

[4] = Half life of compound in culture media in absence of ROS scavenger pyruvate; assay type: physicochemical
HL-60 [5] = experiment: Cytotoxicity against human HL60 cells assessed as reduction in cell viability incubated for 48 hrs in absence of ROS scavenger pyruvate by Alamar blue assay; assay type: cell-based; settings: HL-60, 48 h; in short: as §1
[6] = Half life of compound in PBS buffer; assay type: physicochemical
HeLa [7] = experiment: Cytotoxicity against human HeLa cells assessed as reduction in cell viability incubated for 48 hrs in presence of ROS scavenger pyruvate by Alamar blue assay; assay type: cell-based; in short: as §1
Rattus norvegicus [8] = experiment: Antiarthritic activity in dark agouti rat model of collagen-induced arthritis assessed as decrease in disease severity at 0.3 mg/kg, ip administered on day 17 and treated until day 31 by macroscopic observation analysis; assay type: functional, organism-based
In short: (§3)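 Dark agouti rats with collagen-induced arthritis; daily i.p. dosing from disease onset (day 17), doses equimolar to 0.3 mg/kg MTX, DMSO kept at 2% (v/v). Arthritis scored macroscopically three times weekly: 1 point per swollen toe, 1 per swollen foot knuckle, 5 for swollen ankle, 0–15 per limb, maximum 60 per rat. n = 8 per group, 10 for vehicle; mean ± SEM.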

HEK293 [9] = experiment: Cytotoxicity against human HEK293 cells assessed as reduction in cell viability incubated for 48 hrs in presence of ROS scavenger pyruvate by Alamar blue assay; assay type: cell-based; settings: HEK293, 48 h; in short: as §1
HeLa [10] = experiment: Cytotoxicity against human HeLa cells assessed as reduction in cell viability incubated for 48 hrs in absence of ROS scavenger pyruvate by Alamar blue assay; assay type: cell-based; in short: as §1
[11] = Permeability of compound across artificial lipid/oil/lipid tri-layer membrane by PAMPA assay
[12] = Half life in human HEK293 cells in absence of ROS scavenger pyruvate; assay type: ADME, cell-based
HL-60 [13] = experiment: Induction of apoptosis in human HL60 cells assessed as apoptotic cells at 0.1 uM in absence of ROS scavenger pyruvate by annexin V-FITC/propidium iodide staining based flow cytometry (reference value: 3 %); assay type: functional; in short: as §2
HEK293 [14] = experiment: Cytotoxicity against human HEK293 cells assessed as reduction in cell viability incubated for 48 hrs in absence of ROS scavenger pyruvate by Alamar blue assay; assay type: cell-based; settings: HEK293, 48 h; in short: as §1
[15] = Toxicity in dark agouti rat model of collagen-induced arthritis assessed as adverse effect at 0.36 mg/kg, ip administered on day 17 and treated until day 31; assay type: organism-based; settings: in vivo
In short: (§4)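 Collagen-induced arthritis in dark agouti rats given daily i.p. doses from day 17 in 2% (v/v) DMSO vehicle; n = 8 per group. Tolerability followed as average body weight measured three times weekly, plus general health observation; animals removed early for high arthritis score or declining health.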

Rattus norvegicus [16] = experiment: Antiarthritic activity in dark agouti rat model of collagen-induced arthritis assessed as decrease in disease severity at 0.36 mg/kg, ip administered on day 17 and treated until day 31 by macroscopic observation analysis; assay type: functional, organism-based; in short: as §3
[17] = Toxicity in dark agouti rat model of collagen-induced arthritis assessed as increase in body weight at 0.36 mg/kg, ip administered on day 17 and treated until day 31; assay type: organism-based; settings: in vivo; in short: as §4
[18] = Toxicity in dark agouti rat model of collagen-induced arthritis assessed as increase in body weight at 0.38 mg/kg, ip administered on day 17 and treated until day 31; assay type: organism-based; settings: in vivo; in short: as §4
[19] = Toxicity in dark agouti rat model of collagen-induced arthritis assessed as adverse effect at 0.38 mg/kg, ip administered on day 17 and treated until day 31; assay type: organism-based; settings: in vivo; in short: as §4
Rattus norvegicus [20] = experiment: Antiarthritic activity in dark agouti rat model of collagen-induced arthritis assessed as decrease in disease severity at 0.38 mg/kg, ip administered on day 17 and treated until day 31 by macroscopic observation analysis; assay type: functional, organism-based; in short: as §3
[21] = Prodrug activation in PBS buffer assessed as H2O2-mediated hydrolysis by measuring half life at pH 7.4 measured up to 24 hrs by RP-HPLC/UV analysis; assay type: physicochemical; settings: pH 7.4, 24 h
[22] = Prodrug activation in PBS buffer assessed as H2O2-formation of methotrexate at pH 7.4 measured up to 24 hrs by RP-HPLC/UV analysis; assay type: physicochemical; settings: pH 7.4, 24 h
[23] = (§5) Ratio of IC50 for human HEK293 cells assessed as reduction in cell viability incubated for 48 hrs in presence of ROS scavenger pyruvate by Alamar blue assay to IC50 for human HEK293 cells assessed as reduction in cell viability incubated for 48 hrs in absence of ROS scavenger pyruvate by Alamar blue assay; assay type: cell-based; settings: read-out: Ratio IC50
In short: (§6)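 Ratio of 48 h Alamar blue IC50 values with versus without pyruvate as ROS scavenger, in HEK293 or HL-60 cells; each IC50 from at least three replicates.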

[24] = Half life in rat plasma; assay type: ADME, cell-free
In short: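 Reconstituted freeze-dried rat plasma diluted 1:1 with PBS to pH 7.4, incubated at 37 °C; half-life determined.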

[25] = Toxicity in dark agouti rat model of collagen-induced arthritis assessed as increase in body weight at 0.42 mg/kg, ip administered on day 17 and treated until day 31; assay type: organism-based; settings: in vivo; in short: as §4
Rattus norvegicus [26] = experiment: Antiarthritic activity in dark agouti rat model of collagen-induced arthritis assessed as decrease in disease severity at 0.42 mg/kg, ip administered on day 17 and treated until day 31 by macroscopic observation analysis; assay type: functional, organism-based; in short: as §3
HL-60 [27] = experiment: Cytotoxicity against human HL60 cells assessed as reduction in cell viability incubated for 48 hrs in presence of ROS scavenger pyruvate by Alamar blue assay relative to parent compound; assay type: cell-based; settings: hl-60, 48 h
[28] = as §5, with “HL60” for “HEK293”; assay type: cell-based, HL-60; settings: read-out: Ratio IC50; in short: as §6
[29] = Stability of compound in human HEK293 cells preincubated for 24 hrs followed by compound addition and subsequent removal of HEK293 cells in absence of ROS scavenger pyruvate; assay type: ADME, cell-based
[30] = Toxicity in dark agouti rat model of collagen-induced arthritis assessed as adverse effect at 0.42 mg/kg, ip administered on day 17 and treated until day 31; assay type: organism-based; settings: in vivo; in short: as §4
[31] = Half life in human HEK293 cells in presence of paraquat and absence of ROS scavenger pyruvate; assay type: ADME, cell-based

Compound	CLint scaled [1]	half-life [4]	half-life [6]	Papp [11]	half-life [12]	t1/2 [21]	IC50 (HL-60 [2])	Activity (HL-60 [3])	IC50 (HL-60 [5])	IC50 (HeLa [7])	IC50 (HEK293 [9])	IC50 (HeLa [10])	Activity (HL-60 [13])	IC50 (HEK293 [14])	other results
CN(Cc1cnc2nc(N)nc(N)c2n1)c1ccc(C(=O)N[C@@H](CCC(=O)O)C(=O)O)cc1 [METHOTREXATE]	1.5 mL/min/kg	> 1440 min	> 1440 min	< 1.5 ×10⁻⁶ cm/s	> 1 days	–	9.8 nM	17%	8.9 nM	59.3 nM	35 nM	21 nM	14%	28.6 nM	Activity (Rattus norvegicus [8]): Active
CN(Cc1cnc2nc(N)nc(N)c2n1)c1ccc(C(=O)N[C@@H](CCC(=O)N2CCSC2=O)C(=O)O)cc1	–	–	–	–	–	–	36 nM	–	40 nM	207 nM	–	164 nM	–	–	Activity [15]: Non-Toxic; Activity (Rattus norvegicus [16]): inactive; Activity [17]: Non-Toxic
Nc1nc(N)c2nc(CN(Cc3ccc(B(O)O)cc3)c3ccc(C(=O)N[C@@H](CCC(=O)O)C(=O)O)cc3)cnc2n1	–	–	–	–	–	–	38.3 nM	–	7.5 nM	42.2 nM	–	19.2 nM	–	–	Activity [18]: Non-Toxic; Activity [19]: Non-Toxic; Activity (Rattus norvegicus [20]): inactive
Nc1nc(N)c2nc(CNc3ccc(C(=O)N[C@@H](CCC(=O)O)C(=O)O)cc3)cnc2n1 [AMINOPTERIN]	–	–	–	–	–	–	3 nM	–	2.5 nM	3.6 nM	–	8.3 nM	–	–	–

Second part, led by results:

CLint scaled [1]	half-life [4]	half-life [6]	Papp [11]	half-life [12]	t1/2 [21]	Compound	IC50 (HL-60 [2])	Activity (HL-60 [3])	IC50 (HL-60 [5])	IC50 (HeLa [7])	IC50 (HEK293 [9])	IC50 (HeLa [10])	Activity (HL-60 [13])	IC50 (HEK293 [14])	other results
–	> 1440 min	–	< 1.5 ×10⁻⁶ cm/s	–	> 24 h	CN(Cc1cnc2nc(N)nc(NC(=O)OCc3ccccc3)c2n1)c1ccc(C(=O)N[C@@H](CCC(=O)O)C(=O)O)cc1	–	–	> 1000 nM	–	–	–	–	> 1000 nM	Drug metabolism [22]: Not Active
1.8 mL/min/kg	204 min	> 1440 min	< 1.5 ×10⁻⁶ cm/s	4.47 days	0.29 h	CN(Cc1cnc2nc(N)nc(NC(=O)OCc3ccc(B(O)O)cc3)c2n1)c1ccc(C(=O)N[C@@H](CCC(=O)O)C(=O)O)cc1	203 nM	17%	40.3 nM	194 nM	192 nM	156 nM	7%	62.9 nM	selectivity ratio at 48 h [23]: 5; half-life [24]: 984 min; Activity [25]: Non-Toxic; Activity (Rattus norvegicus [26]): Active; fold change (FC) (HL-60 [27]): 20; selectivity ratio at 48 h [28]: 5; t1/2 [29]: 16.1 h; Activity [30]: Non-Toxic; half-life [31]: 2.63 days
